The source made the active and inactive calls. No cut-off for these calls is given here.
Assays:
Lanosterol synthase = target: T1, Lanosterol synthase (Homo sapiens, UniProt P48449); assay: Inhibition of 2,3-oxidosqualene-lanosterol cyclase
T1 sequence (P48449 whole entry): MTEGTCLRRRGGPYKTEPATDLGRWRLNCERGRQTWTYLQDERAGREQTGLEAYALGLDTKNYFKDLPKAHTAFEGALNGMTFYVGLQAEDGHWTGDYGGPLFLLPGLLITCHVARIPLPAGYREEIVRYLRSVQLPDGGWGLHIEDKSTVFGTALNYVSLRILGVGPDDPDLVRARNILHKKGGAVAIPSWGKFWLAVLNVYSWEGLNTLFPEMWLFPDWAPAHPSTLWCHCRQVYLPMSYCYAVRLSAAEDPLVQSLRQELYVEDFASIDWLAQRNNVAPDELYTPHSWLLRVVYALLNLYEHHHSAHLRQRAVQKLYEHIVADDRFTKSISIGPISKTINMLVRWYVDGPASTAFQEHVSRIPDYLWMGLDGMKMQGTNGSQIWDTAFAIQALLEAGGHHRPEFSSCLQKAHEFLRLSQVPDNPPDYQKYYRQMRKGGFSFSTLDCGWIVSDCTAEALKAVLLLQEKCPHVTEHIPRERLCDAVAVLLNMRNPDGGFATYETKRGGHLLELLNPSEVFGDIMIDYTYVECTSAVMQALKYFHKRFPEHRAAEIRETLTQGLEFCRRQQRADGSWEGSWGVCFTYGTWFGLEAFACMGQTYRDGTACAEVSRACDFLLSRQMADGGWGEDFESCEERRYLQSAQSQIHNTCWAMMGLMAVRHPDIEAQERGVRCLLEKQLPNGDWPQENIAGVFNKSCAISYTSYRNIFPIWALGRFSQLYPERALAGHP
In short: (§1)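 HepG2 cells were incubated 24 h with compound in BME with 10% fetal calf serum, then labelled with [14C]mevalonate (7.4 kBq). Lipids were extracted with heptane/isopropanol and separated by TLC. [14C]cholesterol, MES and DES were identified against standards and quantified by phosphorimaging, scoring cholesterol synthesis inhibition together with MES/DES formation.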

Rattus norvegicus [1] = assay: Induction of neosynthetized 2,3 mono-epoxysqualene synthesis in OFA rat lens at 2 mg/kg, po after 3 hrs relative to BIBB 515; assay type: functional, Lens of camera-type eye
In short: (§2)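 Male OFA rats dosed orally at 2 mg/kg. Sterol synthesis was labelled by ip [14C]mevalonate (370 kBq) for the final hour, giving 3 h or 8 h total exposure. Lens and liver lipids were extracted with isopropanol, separated by TLC, and cholesterol and MES radioactivity quantified by phosphorimaging. Cholesterol inhibition is relative to vehicle-treated rats, and MES as % of BIBB 515-treated rats (100%).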

Rattus norvegicus [2] = assay: Induction of neosynthetized 2,3 mono-epoxysqualene synthesis in OFA rat liver at 2 mg/kg, po after 3 hrs relative to BIBB 515; assay type: functional; in short: as §2
Rattus norvegicus [3] = assay: Inhibition of neosynthetized cholesterol synthesis in OFA rat liver at 2 mg/kg, po after 3 hrs; assay type: functional; in short: as §2
Rattus norvegicus [4] = assay: Induction of neosynthetized 2,3 mono-epoxysqualene synthesis in OFA rat lens at 2 mg/kg, po after 8 hrs relative to BIBB 515; assay type: functional, Lens of camera-type eye; in short: as §2
Rattus norvegicus [5] = assay: Induction of neosynthetized 2,3 mono-epoxysqualene synthesis in OFA rat liver at 2 mg/kg, po after 8 hrs relative to BIBB 515; assay type: functional; in short: as §2
[6] = Biodistribution in OFA rat eyes at 1 mg/kg, iv after 6 hrs; assay type: ADME, organism-based; parameters: dose 1 mg/kg, route intravenous; details: eye, read-out: Drug uptake
In short: (§3)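 OFA rats (n = 10) dosed 1 mg/kg by iv bolus via penis vein in 10% DMA/90% PEG200. Plasma and tissue homogenates in borate buffer 0.1 M pH 11.5 were extracted with ethyl ether and analysed by LC. Plasma AUC was computed over 0–6 h.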

[7] = Biodistribution in OFA rat liver at 1 mg/kg, iv after 6 hrs; assay type: ADME, organism-based; parameters: dose 1 mg/kg, route intravenous; details: read-out: Drug uptake; in short: as §3
Rattus norvegicus [8] = assay: Inhibition of neosynthetized cholesterol synthesis in OFA rat liver at 2 mg/kg, po after 8 hrs; assay type: functional; in short: as §2
[9] = Biodistribution in OFA rat eyes at 1 mg/kg, iv after 2 hrs; assay type: ADME, organism-based; parameters: dose 1 mg/kg, route intravenous; details: eye, read-out: Drug uptake; in short: as §3
[10] = Metabolic stability in rat liver microsomes assessed as intrinsic clearance […]; assay type: ADME, Microsome
Rattus norvegicus [11] = assay: Inhibition of neosynthetized cholesterol synthesis in OFA rat lens at 2 mg/kg, po after 8 hrs; assay type: functional; details: Lens of camera-type eye; in short: as §2
[12] = AUC (0 to 6 hrs) in OFA rat at 1 mg/kg, iv; assay type: ADME, organism-based; parameters: time < 6 hr, dose 1 mg/kg, route intravenous; details: plasma; in short: as §3
[13] = Biodistribution in OFA rat liver at 1 mg/kg, iv after 2 hrs; assay type: ADME, organism-based; parameters: dose 1 mg/kg, route intravenous; details: read-out: Drug uptake; in short: as §3
Rattus norvegicus [14] = assay: Inhibition of neosynthetized cholesterol synthesis in OFA rat lens at 2 mg/kg, po after 3 hrs; assay type: functional; details: Lens of camera-type eye; in short: as §2
[15] = target: T2, Lanosterol synthase (Homo sapiens) (UniProt P48449); assay: Inhibition of 2,3-oxidosqualene-lanosterol cyclase at 200 nM; in short: as §1
T2 sequence (whole entry): T1 sequence (P48449 whole entry)

Clc1ccc(CN2CCN(Cc3ccc(-c4ccncc4)cc3)CC2)cc1
IC50 (Lanosterol synthase): 0.316 µM

O=C(c1ccc(Cl)cc1)N1CCC(=Cc2ccc(C3=NCCO3)cc2)CC1
Activity (Rattus norvegicus [1]): 100%
Activity (Rattus norvegicus [2]): 100%
inhibition in vivo at 2 mg/kg (Rattus norvegicus [3]): 85%
Activity (Rattus norvegicus [4]): 100%
Activity (Rattus norvegicus [5]): 100%
concentration at 6 h [6]: < 10 ng/g
concentration at 6 h [7]: 169 ng/g
inhibition in vivo at 2 mg/kg (Rattus norvegicus [8]): 40%
concentration at 2 h [9]: < 10 ng/g
CLint scaled [10]: 2.3 mL/min/g
inhibition in vivo at 2 mg/kg (Rattus norvegicus [11]): 61%
AUC(0-t) at 6 h [12]: 1.03 µg·h/mL
concentration at 2 h [13]: 301 ng/g
inhibition in vivo at 2 mg/kg (Rattus norvegicus [14]): 79%

COc1ccc(C(=O)N2CCN(Cc3ccc(-c4ccncc4)cc3)CC2)cc1
IC50 (Lanosterol synthase): 2.51 µM

Cc1nc(-c2ccc(CN3CCN(C(=O)c4ccc(Cl)cc4)CC3)cc2)no1
Activity [15]: inactive

CN(C)Cc1ccc(CN2CCN(C(=O)c3ccc(Cl)cc3)CC2)cc1
IC50 (Lanosterol synthase): 0.04 µM

CN(C)Cc1cccc(-c2ccc(CCNS(=O)(=O)c3ccc(C#N)cc3)cc2)c1
Activity [15]: inactive

O=S(=O)(c1ccc(Cl)cc1)N1CCN(Cc2ccc(-c3ccncc3)cc2)CC1
Activity (Rattus norvegicus [2]): 45%
inhibition in vivo at 2 mg/kg (Rattus norvegicus [3]): 66%
CLint scaled [10]: 1.3 mL/min/g
IC50 (Lanosterol synthase): 0.013 µM

O=S(=O)(c1ccc(Cl)cc1)N1CCN(Cc2cccc(-c3ccncc3)c2)CC1
IC50 (Lanosterol synthase): 0.5 µM

Cn1cc(-c2ccc(CN3CCN(C(=O)c4ccc(Cl)cc4)CC3)cc2)cn1
Activity [15]: inactive

N#Cc1ccc(S(=O)(=O)NCCc2ccc(C(O)c3cccnc3)cc2)cc1 (racemic)
EC50 (Lanosterol synthase): 0.1 µM

Reference: ChEMBL document CHEMBL1150355, “Design and evaluation of a novel series of 2,3-oxidosqualene cyclase inhibitors with low systemic exposure, relationship between pharmacokinetic properties and ocular toxicity” (Bioorg Med Chem, 2008)
